Laboratory results taken from ChEMBL document CHEMBL4368909, “Identification of Dihydrofuro[3,4- d]pyrimidine Derivatives as Novel HIV-1 Non-Nucleoside Reverse Transcriptase Inhibitors with Promising Antiviral Activities and Desirable Physicochemical Properties” (J Med Chem, 2019).
pEC50, pIC50: −log10 of the molar value. ≈ marks a conversion by molar mass, not a printed value.

Assays:
[1] = Aqueous solubility of the compound at pH at 7.4 by HPLC analysis; format: physicochemical; settings: buffer, pH 7.4
Method in brief: (§1)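 Aqueous solubility read by HPLC in buffer at pH 2.0, 7.0 or 7.4.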

[2] = test system: Human immunodeficiency virus 1; test: Antiviral activity against HIV1 NL4-3 infected in human TZM-bl cells after 2 days by luciferase-bright glo assay; format: functional, organism-based; settings: Human immunodeficiency virus 1, NL4-3, TZM-bl, 48 h
TZM = test: Cytotoxicity against human TZM-bl cells after 4 days by XTT assay; format: cell-based; settings: 96 h
[3] = Selectivity ratio of CC50 for human TZM-bl cells to EC50 for HIV1 NL4-3 infected in human TZM-bl cells; format: toxicity, cell-based; settings: read-out: Ratio CC50/EC50
Method in brief: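 The selectivity index is CC50/EC50 in TZM-bl cells against NL4-3. […] The highest concentration tested was 125 ng/mL.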

[4] = Aqueous solubility of the compound at pH at 7 by HPLC analysis; format: physicochemical; settings: buffer, pH 7; method in brief: as §1
[5] = Aqueous solubility of the compound at pH at 2 by HPLC analysis; format: physicochemical; settings: buffer, pH 2; method in brief: as §1
[6] = Aqueous solubility of the compound in FASSIF by HPLC analysis; format: physicochemical; settings: simulated gi fluid
Method in brief: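 Solubility read by HPLC in fasted state simulated intestinal fluid (FaSSIF).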

[7] = test system: Human immunodeficiency virus 1; test: Antiviral activity against wild type HIV1 3B infected in human MT4 cells assessed as reduction in virus-induced cytopathic effect after 5 days by MTT assay; format: functional, organism-based; settings: Human immunodeficiency virus 1, 3B, MT4, 120 h
[8] = test system: Human immunodeficiency virus 1; test: Antiviral activity against HIV1 RES056 infected in human MT4 cells assessed as reduction in virus-induced cytopathic effect after 5 days by MTT assay; format: functional, organism-based; settings: Human immunodeficiency virus 1, RES056, MT4, 120 h
MT4 = test: Cytotoxicity against human MT4 cells after 5 days by MTT assay; format: cell-based; settings: mt4, 120 h
[9] = Selectivity ratio of CC50 for human MT4 cells to EC50 for HIV1 3B infected in human MT4 cells; format: toxicity, cell-based; settings: read-out: Ratio CC50/EC50
[10] = Selectivity ratio of CC50 for human MT4 cells to EC50 for HIV1 RES056 infected in human MT4 cells; format: toxicity, cell-based; settings: read-out: Ratio CC50/EC50
[11] = biological target: Human immunodeficiency virus type 1 reverse transcriptase (Human immunodeficiency virus 1, UniProt Q72547); test: Inhibition of recombinant HIV1 reverse transcriptase using (DIG)-dUTP and biotin-labeled dNTPs as substrate after 1 hr by ELISA
[12] = test system: Human immunodeficiency virus 2; test: Antiviral activity against HIV2 ROD infected in human MT4 cells assessed as reduction in virus-induced cytopathic effect after 5 days by MTT assay; settings: Human immunodeficiency virus 2, ISOLATE ROD, MT4, 120 h
[13] = test system: Human immunodeficiency virus 1; test: Antiviral activity against HIV1 harboring reverse transcriptase L100I mutant infected in human MT4 cells assessed as reduction in virus-induced cytopathic effect after 5 days by MTT assay; format: functional, organism-based; settings: Human immunodeficiency virus 1, MT4, 120 h
[14] = test system: Human immunodeficiency virus 1; test: Antiviral activity against HIV1 harboring reverse transcriptase K103N mutant infected in human MT4 cells assessed as reduction in virus-induced cytopathic effect after 5 days by MTT assay; format: functional, organism-based; settings: Human immunodeficiency virus 1, MT4, 120 h
[15] = test system: Human immunodeficiency virus 1; test: Antiviral activity against HIV1 harboring reverse transcriptase Y181C mutant infected in human MT4 cells assessed as reduction in virus-induced cytopathic effect after 5 days by MTT assay; format: functional, organism-based; settings: Human immunodeficiency virus 1, MT4, 120 h
[16] = test system: Human immunodeficiency virus 1; test: Antiviral activity against HIV1 harboring reverse transcriptase Y188L mutant infected in human MT4 cells assessed as reduction in virus-induced cytopathic effect after 5 days by MTT assay; format: functional, organism-based; settings: Human immunodeficiency virus 1, MT4, 120 h
[17] = test system: Human immunodeficiency virus 1; test: Antiviral activity against HIV1 harboring reverse transcriptase E138K mutant infected in human MT4 cells assessed as reduction in virus-induced cytopathic effect after 5 days by MTT assay; format: functional, organism-based; settings: Human immunodeficiency virus 1, MT4, 120 h
[18] = test system: Human immunodeficiency virus 1; test: Antiviral activity against HIV1 harboring reverse transcriptase F227L/V106A double mutant infected in human MT4 cells assessed as reduction in virus-induced cytopathic effect after 5 days by MTT assay; format: functional, organism-based; settings: Human immunodeficiency virus 1, MT4, 120 h
[19] = test system: Human immunodeficiency virus 1; test: Resistance factor, ratio of EC50 for HIV1 harboring reverse transcriptase L100I mutant to EC50 for wild type HIV1; format: functional
Method in brief: (§2)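 The resistance factor is the EC50 against the mutant strain divided by the EC50 against wild-type HIV-1. Both were measured in MT-4 cells by MTT read-out of protection from virus-induced cytopathicity.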

[20] = test system: Human immunodeficiency virus 1; test: Resistance factor, ratio of EC50 for HIV1 harboring reverse transcriptase K103N mutant to EC50 for wild type HIV1; format: functional; method in brief: as §2
[21] = test system: Human immunodeficiency virus 1; test: Resistance factor, ratio of EC50 for HIV1 harboring reverse transcriptase Y181C mutant to EC50 for wild type HIV1; format: functional; method in brief: as §2
[22] = test system: Human immunodeficiency virus 1; test: Resistance factor, ratio of EC50 for HIV1 harboring reverse transcriptase Y188L mutant to EC50 for wild type HIV1; format: functional; method in brief: as §2
[23] = test system: Human immunodeficiency virus 1; test: Resistance factor, ratio of EC50 for HIV1 harboring reverse transcriptase E138K mutant to EC50 for wild type HIV1; format: functional; method in brief: as §2
[24] = test system: Human immunodeficiency virus 1; test: Resistance factor, ratio of EC50 for HIV1 harboring reverse transcriptase F227L/V106A double mutant to EC50 for wild type HIV1; format: functional; method in brief: as §2

| Compound | pEC50 [7] | pEC50 [8] | CC50 (MT4) [nM] | selectivity ratio [9] | selectivity ratio [10] | pIC50 [11] | pEC50 [12] | further results |
| --- | --- | --- | --- | --- | --- | --- | --- | --- |
| Cc1cc(C#N)cc(C)c1Oc1nc(NC2CCN(Cc3ccc(S(N)(=O)=O)cc3)CC2)nc2ccsc12 |  |  |  |  |  |  |  | solubility [1]: < 1 µg/mL; pEC50 [2]: 8.94; CC50 (TZM): > 227 nM; selectivity ratio [3]: 196; solubility [4]: 0.05 µg/mL (≈ 0.0911 µM); solubility [5]: 190 µg/mL (≈ 346 µM); solubility [6]: 1.24 µg/mL (≈ 2.26 µM) |
| Cc1cc(C#N)cc(C)c1Oc1nc(NC2CCN(Cc3cccc(C(N)=O)c3)CC2)nc2c1CCC2 | 8.70 | 4.57 | 205000 | 124000 | 9 | 6.62 | < 3.69 |  |
| Cc1cc(C#N)cc(C)c1Oc1nc(NC2CCN(Cc3ccc([N+](=O)[O-])cc3)CC2)nc2c1CCC2 | 7.84 | 6.03 | 8730 | 599 | 9 | 6.62 | < 5.06 |  |
| Cc1cc(C#N)cc(C)c1Oc1nc(NC2CCN(Cc3ccncc3)CC2)nc2c1CCCC2 | 8.07 | 6.76 | 75800 | 8750 | 440 | 7.14 | 4.66 |  |
| Cc1cc(C#N)cc(C)c1Oc1nc(NC2CCN(Cc3ccc(S(C)(=O)=O)cc3)CC2)nc2c1CCC2 | 8.31 | 6.73 | 7450 | 1500 | 40 | 6.80 | 4.38 |  |
| Cc1cc(C#N)cc(C)c1Oc1nc(NC2CCN(Cc3ccc([N+](=O)[O-])cc3)CC2)nc2c1SCC2 | 8.10 | 6.31 | 6180 | 770 | 12 | 6.76 | < 5.21 |  |
| Cc1cc(C#N)cc(C)c1Oc1nc(NC2CCN(Cc3ccc(S(N)(=O)=O)cc3)CC2)nc2c1SCCC2 | 8.57 | 7.39 | ≥ 148000 |  |  |  | < 3.83 | pEC50 [13]: 7.89; pEC50 [14]: 8.28; pEC50 [15]: 7.98; pEC50 [16]: 8.10; pEC50 [17]: 8.07; pEC50 [18]: 7.65; Ratio EC50 [19]: 4.7; Ratio EC50 [20]: 1.9; Ratio EC50 [21]: 3.8; Ratio EC50 [22]: 3; Ratio EC50 [23]: 3.1; Ratio EC50 [24]: 8.3 |
| Cc1cc(C#N)cc(C)c1Oc1nc(NC2CCN(Cc3cccc(C(N)=O)c3)CC2)nc2c1CCCC2 | 8.19 | 5.50 | 158000 | 24400 | 50 | 7.00 | < 3.80 |  |
| Cc1cc(C#N)cc(C)c1Oc1nc(NC2CCN(Cc3ccc([N+](=O)[O-])cc3)CC2)nc2c1CSC2 | 7.94 | 5.94 | 27100 | 2340 | 24 | 6.89 | < 4.57 |  |
| Cc1cc(C#N)cc(C)c1Oc1nc(NC2CCN(Cc3ccc(S(C)(=O)=O)cc3)CC2)nc2c1SCC2 | 8.23 | 7.33 | 11900 | 2020 | 257 | 6.89 | 4.87 |  |
| Cc1cc(C#N)cc(C)c1Oc1nc(NC2CCN(Cc3ccc([N+](=O)[O-])cc3)CC2)nc2c1CCCC2 | 7.11 | 5.16 | 29100 | 376 | 4 | 7.03 | < 4.54 |  |
| Cc1cc(C#N)cc(C)c1Oc1nc(NC2CCN(Cc3ccc(S(N)(=O)=O)cc3)CC2)nc2c1CCC2 | 8.96 | 7.59 | > 234000 |  |  | 7.04 | 4.23 | pEC50 [13]: 8.23; pEC50 [14]: 7.96; pEC50 [15]: 7.85; pEC50 [16]: 7.85; pEC50 [17]: 7.37; pEC50 [18]: 7.45; Ratio EC50 [19]: 5.3; Ratio EC50 [20]: 10; Ratio EC50 [21]: 12.9; Ratio EC50 [22]: 12.7; Ratio EC50 [23]: 38.4; Ratio EC50 [24]: 32.3 |
| Cc1cc(C#N)cc(C)c1Oc1nc(NC2CCN(Cc3ccc(S(C)(=O)=O)cc3)CC2)nc2c1CSC2 | 8.42 | 6.77 | 45300 | 11700 | 259 | 7.04 | ≤ 4.64 |  |
| Cc1cc(C#N)cc(C)c1Oc1nc(NC2CCN(Cc3ccc(S(N)(=O)=O)cc3)CC2)nc2c1CSC2 | 7.43 | 6.13 | 26600 | 715 | 36 | 6.39 | ≤ 4.57 |  |
